Assay results published in ChEMBL document CHEMBL4138113, “Novel propanamides as fatty acid amide hydrolase inhibitors” (Eur J Med Chem, 2017).
Calls of active or inactive are those of the source.

Assays:
[1] = molecular target: T1, Fatty-acid amide hydrolase 1 (Rattus norvegicus) (UniProt P97612); assay: Reversible inhibition of rat brain FAAH at 0.03 to 1 uM using [3H]AEA as substrate preincubated for 60 mins followed by substrate addition by liquid scintillation counting analysis
T1 sequence (whole entry): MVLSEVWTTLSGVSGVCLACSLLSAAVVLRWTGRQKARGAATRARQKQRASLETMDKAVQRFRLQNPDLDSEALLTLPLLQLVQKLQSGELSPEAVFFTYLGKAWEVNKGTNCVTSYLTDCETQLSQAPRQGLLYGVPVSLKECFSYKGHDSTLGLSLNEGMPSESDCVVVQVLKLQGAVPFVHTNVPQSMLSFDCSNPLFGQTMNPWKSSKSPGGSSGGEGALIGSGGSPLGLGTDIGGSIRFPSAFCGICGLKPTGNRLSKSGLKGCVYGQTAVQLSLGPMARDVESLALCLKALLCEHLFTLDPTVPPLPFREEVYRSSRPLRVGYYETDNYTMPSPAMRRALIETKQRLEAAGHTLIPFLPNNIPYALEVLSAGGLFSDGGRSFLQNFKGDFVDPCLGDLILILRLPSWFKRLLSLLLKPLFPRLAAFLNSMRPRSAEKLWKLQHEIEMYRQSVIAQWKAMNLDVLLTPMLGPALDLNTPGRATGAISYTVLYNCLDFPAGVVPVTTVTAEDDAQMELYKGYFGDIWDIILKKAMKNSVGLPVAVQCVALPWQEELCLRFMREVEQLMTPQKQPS
How it was run: (§1)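 Rat brain homogenate at 20-fold normal strength was preincubated with vehicle or compound for 60 min, then diluted 20-fold and assayed with [3H]AEA for 10 min at 37 °C. In parallel, compound was added to vehicle-preincubated aliquots at the post-dilution free concentrations and at the undiluted final concentrations. Tritium was counted after charcoal separation.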

[2] = molecular target: T1, Fatty-acid amide hydrolase 1 (Rattus norvegicus); assay: Reversible inhibition of rat brain FAAH at 0.03 to 1 uM using [3H]AEA as substrate preincubated for 60 mins followed by 20 fold compound dilution and subsequent substrate addition by liquid scintillation counting analysis; how it was run: as §1
[3] = molecular target: T2, Fatty-acid amide hydrolase 1 (Rattus norvegicus, UniProt P97612); assay: Noncompetitive inhibition of rat brain FAAH using [3H]AEA as substrate after 10 mins by Dixon plot analysis
T2 sequence (P97612 whole entry): T1 sequence (whole entry)
How it was run: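 Kinetic study in rat brain homogenate (1 µg protein per assay). [3H]AEA hydrolysis ran for 10 min at 37 °C in Tris-EDTA buffer, pH 7.4, with the AEA:fatty acid-free BSA ratio held at 1:~4.5 across substrate levels. Radioactivity was measured by charcoal separation and scintillation counting. Data were fitted to competitive, mixed-type and non-competitive models, and the best model was chosen by Akaike's criterion.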

[4] = molecular target: T3, Fatty-acid amide hydrolase 1 (Mus musculus) (UniProt O08914); assay: Inhibition of B6CBAF1/J mouse brain FAAH using [3H]AEA as substrate after 10 mins in presence of N-(3-Methylpyridin-2-yl)-2-(4-((2-(trifluoromethyl)pyridin-4-yl)amino)phenyl)propanamide by Dixon plot analysis
T3 sequence (whole entry): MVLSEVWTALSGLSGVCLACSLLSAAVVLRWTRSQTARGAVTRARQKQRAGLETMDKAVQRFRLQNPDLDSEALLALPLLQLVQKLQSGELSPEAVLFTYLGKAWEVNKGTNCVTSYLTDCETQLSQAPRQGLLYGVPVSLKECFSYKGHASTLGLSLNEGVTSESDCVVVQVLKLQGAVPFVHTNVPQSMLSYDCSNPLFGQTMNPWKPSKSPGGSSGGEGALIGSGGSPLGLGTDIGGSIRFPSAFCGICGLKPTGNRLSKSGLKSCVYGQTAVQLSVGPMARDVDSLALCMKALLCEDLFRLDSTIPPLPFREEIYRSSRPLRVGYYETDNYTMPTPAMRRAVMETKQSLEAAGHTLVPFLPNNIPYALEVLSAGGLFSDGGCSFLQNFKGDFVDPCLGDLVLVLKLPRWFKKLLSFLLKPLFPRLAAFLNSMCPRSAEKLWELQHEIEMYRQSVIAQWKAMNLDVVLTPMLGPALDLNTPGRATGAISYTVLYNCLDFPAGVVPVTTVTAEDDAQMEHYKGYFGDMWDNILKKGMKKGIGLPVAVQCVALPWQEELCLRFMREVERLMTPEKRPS
How it was run: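 Kinetic study in brain homogenate from male B6CBAF1/J mice (0.3 µg protein per assay). [3H]AEA hydrolysis ran for 10 min at 37 °C in Tris-EDTA buffer, pH 7.4, with the AEA:fatty acid-free BSA ratio held at 1:~4.5. Products were separated on charcoal and counted by scintillation. Competitive, mixed-type and non-competitive fits were compared by Akaike's criterion.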

[5] = molecular target: T1, Fatty-acid amide hydrolase 1 (Rattus norvegicus); assay: Reversible inhibition of rat brain FAAH at 0.2 to 2 uM using [3H]AEA as substrate preincubated for 60 mins followed by substrate addition by liquid scintillation counting analysis; how it was run: as §1
[6] = molecular target: T1, Fatty-acid amide hydrolase 1 (Rattus norvegicus); assay: Reversible inhibition of rat brain FAAH at 0.2 to 2 uM using [3H]AEA as substrate preincubated for 60 mins followed by 20 fold compound dilution and subsequent substrate addition by liquid scintillation counting analysis; how it was run: as §1
[7] = molecular target: Fatty-acid amide hydrolase 1 (Homo sapiens, UniProt O00519, T488A); assay: Inhibition of FAAH T488A mutant (unknown origin) expressed in human HeLa cells using [3H]AEA as substrate after 2 hrs by liquid scintillation counting analysis; type: cell-based
[8] = molecular target: T4, Fatty-acid amide hydrolase 1 (Homo sapiens, UniProt O00519); assay: Inhibition of FAAH (unknown origin) expressed in human HeLa cells using [3H]AEA as substrate after 2 hrs by liquid scintillation counting analysis; type: cell-based
T4 sequence (O00519 whole entry): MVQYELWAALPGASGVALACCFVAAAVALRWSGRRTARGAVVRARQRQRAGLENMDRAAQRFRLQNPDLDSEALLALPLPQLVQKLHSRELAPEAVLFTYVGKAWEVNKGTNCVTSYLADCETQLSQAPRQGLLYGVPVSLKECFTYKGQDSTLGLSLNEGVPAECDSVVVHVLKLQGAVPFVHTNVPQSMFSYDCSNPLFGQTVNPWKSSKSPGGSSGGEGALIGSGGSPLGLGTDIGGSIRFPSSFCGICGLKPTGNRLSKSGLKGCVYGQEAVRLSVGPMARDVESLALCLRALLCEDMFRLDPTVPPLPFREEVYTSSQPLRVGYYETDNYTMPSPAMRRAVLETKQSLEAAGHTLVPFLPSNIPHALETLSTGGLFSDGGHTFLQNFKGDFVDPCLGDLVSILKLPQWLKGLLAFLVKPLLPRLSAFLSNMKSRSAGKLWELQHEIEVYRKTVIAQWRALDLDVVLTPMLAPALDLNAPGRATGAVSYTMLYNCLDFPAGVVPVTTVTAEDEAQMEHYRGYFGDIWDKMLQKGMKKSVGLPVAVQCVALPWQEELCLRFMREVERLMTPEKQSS

[9] = molecular target: T4, Fatty-acid amide hydrolase 1; assay: Inhibition of FAAH (unknown origin) expressed in human HeLa cells transfected with empty vector using [3H]AEA as substrate after 2 hrs by liquid scintillation counting analysis; type: cell-based

Fatty-acid amide hydrolase 1 (Homo sapiens, UniProt O00519, T488A), sequence (O00519 whole entry T488A): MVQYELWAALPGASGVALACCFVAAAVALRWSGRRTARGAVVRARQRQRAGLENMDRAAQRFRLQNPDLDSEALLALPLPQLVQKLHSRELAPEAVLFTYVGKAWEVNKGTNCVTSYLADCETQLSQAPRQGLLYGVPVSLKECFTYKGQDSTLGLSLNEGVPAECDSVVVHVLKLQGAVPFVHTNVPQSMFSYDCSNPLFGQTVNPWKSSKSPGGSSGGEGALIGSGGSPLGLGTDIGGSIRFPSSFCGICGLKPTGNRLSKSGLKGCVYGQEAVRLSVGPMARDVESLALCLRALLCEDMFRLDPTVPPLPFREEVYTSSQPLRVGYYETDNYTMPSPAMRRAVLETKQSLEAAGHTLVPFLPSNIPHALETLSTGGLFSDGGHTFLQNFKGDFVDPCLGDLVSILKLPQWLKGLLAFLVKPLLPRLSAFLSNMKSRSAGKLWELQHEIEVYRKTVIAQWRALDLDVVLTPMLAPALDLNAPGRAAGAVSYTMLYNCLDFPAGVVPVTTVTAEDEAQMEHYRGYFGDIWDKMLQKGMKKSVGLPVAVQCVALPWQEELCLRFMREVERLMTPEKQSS

| inhibition [1] | inhibition [2] | Ki [3] [nM] | inhibition [4] | inhibition [5] | inhibition [6] | IC50 [7] [nM] | IC50 [8] [nM] | IC50 [9] [nM] | Structure (SMILES) |
| --- | --- | --- | --- | --- | --- | --- | --- | --- | --- |
| Active | Active | 110 | Active |  |  |  |  |  | CC(C(=O)Nc1ncccc1Cl)c1ccc(Nc2ccnc(C(F)(F)F)c2)cc1 (centres undefined) |
|  |  |  |  | Active | Active | 1900 to 9400 | 2200 to 6500 | 2500 | Cc1cccnc1NC(=O)C(C)c1ccc(Nc2ccnc(C(F)(F)F)c2)cc1 (centres undefined) |
